Laboratory results taken from ChEMBL document CHEMBL1124215, “Improved delivery through biological membranes. 26. Design, synthesis, and pharmacological activity of a novel chemical delivery system for beta-adrenergic blocking agents” (1988).

Tests used:
Oryctolagus cuniculus [1] = assay: Concentration of propranolone oxime in cornea of rabbit after 30 min administration of compound; type: functional, organism-based
How it was run: (§1)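 Adult male New Zealand albino rabbits (2.5–3.5 kg), at least four per time point. 100 µL of a 1% solution in saline was instilled topically into both eyes. Animals were killed at 30, 60 or 120 min. Cornea and iris-ciliary body were homogenized in methanol to 10% homogenates and deproteinized by centrifugation. Aqueous humor was analysed undiluted. HPLC was calibrated against spiked control-rabbit tissue. Values are mean ± SE, µg/g.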

Oryctolagus cuniculus [2] = assay: Concentration of propranolone oxime in cornea of rabbit after 60 min administration of compound; type: functional, organism-based; how it was run: as §1
Oryctolagus cuniculus [3] = assay: Concentration of propranolone oxime in iris-ciliary body of rabbit after 30 min administration of compound; type: functional, organism-based; how it was run: as §1
Oryctolagus cuniculus [4] = assay: Concentration in aqueous humor of rabbit after 60 min administration of compound; type: functional, organism-based; conditions: Aqueous humor of eyeball; how it was run: as §1
Oryctolagus cuniculus [5] = assay: Concentration in cornea of rabbit after 120 min administration of compound; type: functional, organism-based; how it was run: as §1
Oryctolagus cuniculus [6] = assay: Percentage change of IOP in rabbits after 60 min administration (1%) of compound; type: functional
How it was run: (§2)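 Rabbits received 1% or 2.5% drug solution in pH 7.4 buffer or saline in both eyes, at least four per group. A control group of at least three rabbits received carrier only. IOP was read by pneumatonometer in unrestrained, unanesthetized animals after one drop of 0.5% propacaine diluted 1:2 with saline. Readings were taken at 30 and 60 min and at 2–8 h. Values are mean ± SE, with significance by Student's t test.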

Oryctolagus cuniculus [7] = assay: Percentage change of IOP in rabbits after 60 min administration (2.5%) of compound; type: functional; how it was run: as §2
Oryctolagus cuniculus [8] = assay: Percentage change of IOP in rabbits after 6 hr administration (1%) of compound; type: functional; how it was run: as §2
Oryctolagus cuniculus [9] = assay: Percentage change of IOP in rabbits after 6 hr administration (2.5%) of compound; type: functional; how it was run: as §2
Oryctolagus cuniculus [10] = assay: Percentage change of IOP in rabbits after 8 hr administration (1%) of compound; type: functional; how it was run: as §2
Oryctolagus cuniculus [11] = assay: Percentage change of IOP in rabbits after 8 hr administration (2.5%) of compound; type: functional; how it was run: as §2
Oryctolagus cuniculus [12] = assay: Percentage change of IOP in rabbits after 2 hr administration (1%) of compound; type: functional
How it was run: (§3)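 IOP was read by pneumatonometer in unrestrained, unanesthetized rabbits after local propacaine drops. Drug was given as a 1% or 2.5% solution in pH 7.4 buffer or saline to both eyes, at least four rabbits per group; controls (at least three) received carrier only. Readings were taken at 30 and 60 min and at 2, 3, 4, 6 and 8 h. Values are mean ± SE; Student's t test.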

Oryctolagus cuniculus [13] = assay: Percentage change of IOP in rabbits after 2 hr administration (2.5%) of compound; type: functional; how it was run: as §3
Oryctolagus cuniculus [14] = assay: Percentage change of IOP in rabbits after 30 min administration (1%) of compound; type: functional; how it was run: as §2
Oryctolagus cuniculus [15] = assay: Percentage change of IOP in rabbits after 30 min administration (2.5%) of compound; type: functional; how it was run: as §2
Oryctolagus cuniculus [16] = assay: Percentage change of IOP in rabbits after 3h administration (1%) of compound; type: functional; how it was run: as §2
Oryctolagus cuniculus [17] = assay: Percentage change of IOP in rabbits after 3h administration (2.5%) of compound; type: functional; how it was run: as §2
Oryctolagus cuniculus [18] = assay: Percentage change of IOP in rabbits after 4 hr administration (1%) of compound; type: functional; how it was run: as §2
Oryctolagus cuniculus [19] = assay: Percentage change of IOP in rabbits after 0 min administration (1%) of compound; type: functional; how it was run: as §3
Oryctolagus cuniculus [20] = assay: Percentage change of IOP in rabbits after 0 min administration (2.5%) of compound; type: functional; how it was run: as §3
Oryctolagus cuniculus [21] = assay: Concentration in cornea of rabbit after 30 min administration of compound; type: functional, organism-based; how it was run: as §1
Oryctolagus cuniculus [22] = assay: Concentration in cornea of rabbit after 60 min administration of compound; type: functional, organism-based; how it was run: as §1
Oryctolagus cuniculus [23] = assay: Concentration in iris -ciliary body of rabbit after 30 min administration of compound; type: functional, organism-based; how it was run: as §1
Oryctolagus cuniculus [24] = assay: Concentration in iris-ciliary body of rabbit after 120 min administration of compound; type: functional, organism-based; how it was run: as §1
Oryctolagus cuniculus [25] = assay: Concentration of propranolone oxime in aqueous humor of rabbit after 30 min administration of compound; type: functional, organism-based; conditions: Aqueous humor of eyeball; how it was run: as §1
Oryctolagus cuniculus [26] = assay: Concentration of propranolone oxime in aqueous humor of rabbit after 60 min administration of compound; type: functional, organism-based; conditions: Aqueous humor of eyeball; how it was run: as §1
Oryctolagus cuniculus [27] = assay: Effect on IOP of rabbits 0 min after administration (2.5%); type: functional; how it was run: as §3
Oryctolagus cuniculus [28] = assay: Effect on IOP of rabbits 0 min after administration (1%); type: functional; how it was run: as §3
Oryctolagus cuniculus [29] = assay: Effect on IOP of rabbits 2 hr after administration (1%); type: functional; how it was run: as §3
Oryctolagus cuniculus [30] = assay: Effect on IOP of rabbits 2hmin after administration (2.5%); type: functional; how it was run: as §3
Oryctolagus cuniculus [31] = assay: Effect on IOP of rabbits 30 mins after administration (1%); type: functional; how it was run: as §3
Oryctolagus cuniculus [32] = assay: Effect on IOP of rabbits 30 mins after administration (2.5%); type: functional; how it was run: as §3
Oryctolagus cuniculus [33] = assay: Effect on IOP of rabbits 3h after administration (1%); type: functional; how it was run: as §3
Oryctolagus cuniculus [34] = assay: Effect on IOP of rabbits 3h after administration (2.5%); type: functional; how it was run: as §3
Oryctolagus cuniculus [35] = assay: Effect on IOP of rabbits 4 hr after administration (1%); type: functional; how it was run: as §3
Oryctolagus cuniculus [36] = assay: Effect on IOP of rabbits 4 hr after administration (2.5%); type: functional; how it was run: as §3
Oryctolagus cuniculus [37] = assay: Effect on IOP of rabbits 60 mins after administration (1%); type: functional; how it was run: as §3
Oryctolagus cuniculus [38] = assay: Effect on IOP of rabbits 60 mins after administration (2.5%); type: functional; how it was run: as §3
Oryctolagus cuniculus [39] = assay: Effect on IOP of rabbits 6 hr min after administration (1%); type: functional; how it was run: as §3
Oryctolagus cuniculus [40] = assay: Effect on IOP of rabbits 6 hr min after administration (2.5%); type: functional; how it was run: as §3
Oryctolagus cuniculus [41] = assay: Effect on IOP of rabbits 8 hr min after administration (1%); type: functional; how it was run: as §3
Oryctolagus cuniculus [42] = assay: Effect on IOP of rabbits 8 hr min after administration (2.5%); type: functional; how it was run: as §3
Oryctolagus cuniculus [43] = assay: Percentage change of IOP in rabbits after 4 hr administration (2.5%) of compound; type: functional; how it was run: as §2
Oryctolagus cuniculus [44] = assay: Concentration in iris -ciliary body of rabbit after 60 min administration of compound; type: functional, organism-based; how it was run: as §1
Oryctolagus cuniculus [45] = assay: Percentage change of IOP in rabbits after 5 hr administration (1%) of compound; type: functional; how it was run: as §2
Oryctolagus cuniculus [46] = assay: Percentage change of IOP in rabbits after 1 hr administration (1%) of compound; type: functional; how it was run: as §3
Oryctolagus cuniculus [47] = assay: Effect on IOP of rabbits 1 hr after administration (1%); type: functional; how it was run: as §3
Oryctolagus cuniculus [48] = assay: Effect on IOP of rabbits 5 hr after administration (1%); type: functional
Oryctolagus cuniculus [49] = assay: Effect on IOP of rabbits 6 hr after administration (1%); type: functional; how it was run: as §3
Oryctolagus cuniculus [50] = assay: Effect on IOP of rabbits 8 hr after administration (1%); type: functional; how it was run: as §3

CC(C)NC/C(COc1cccc2ccccc12)=N\O
Concentration (Oryctolagus cuniculus [1]): 23.8 µg/g | Concentration (Oryctolagus cuniculus [2]): 16.4 µg/g | Concentration (Oryctolagus cuniculus [3]): 7.8 µg/g | Concentration (Oryctolagus cuniculus [4]): 0.7 µg/g | Concentration (Oryctolagus cuniculus [5]): 1.1 µg/g | Change (Oryctolagus cuniculus [6]): >-11.51% | Change (Oryctolagus cuniculus [7]): -10% | Change (Oryctolagus cuniculus [8]): -7.08% | Change (Oryctolagus cuniculus [9]): >-9.23% | Change (Oryctolagus cuniculus [10]): 0.5% | Change (Oryctolagus cuniculus [11]): -0.77% | Change (Oryctolagus cuniculus [12]): -15.8% | Change (Oryctolagus cuniculus [13]): -13.08% | Change (Oryctolagus cuniculus [14]): -3.23% | Change (Oryctolagus cuniculus [15]): 1.92% | Change (Oryctolagus cuniculus [16]): -16.2% | Change (Oryctolagus cuniculus [17]): >-18.46% | Change (Oryctolagus cuniculus [18]): -20.1% | Change (Oryctolagus cuniculus [19]): 0% | Change (Oryctolagus cuniculus [20]): 0% | Concentration (Oryctolagus cuniculus [21]): 1.7 µg/g | Concentration (Oryctolagus cuniculus [22]): 1.1 µg/g | Concentration (Oryctolagus cuniculus [23]): 2.1 µg/g | Concentration (Oryctolagus cuniculus [24]): 0.4 µg/g | Concentration (Oryctolagus cuniculus [25]): 0.8 µg/g | Concentration (Oryctolagus cuniculus [26]): 0.8 µg/g | IOP (Oryctolagus cuniculus [27]): 26 mmHg | IOP (Oryctolagus cuniculus [28]): 27.8 mmHg | IOP (Oryctolagus cuniculus [29]): 23.4 mmHg | IOP (Oryctolagus cuniculus [30]): 22.6 mmHg | IOP (Oryctolagus cuniculus [31]): 26.9 mmHg | IOP (Oryctolagus cuniculus [32]): 26.5 mmHg | IOP (Oryctolagus cuniculus [33]): 23.3 mmHg | IOP (Oryctolagus cuniculus [34]): 21.2 mmHg | IOP (Oryctolagus cuniculus [35]): 22.2 mmHg | IOP (Oryctolagus cuniculus [36]): 20.4 mmHg | IOP (Oryctolagus cuniculus [37]): 24 mmHg | IOP (Oryctolagus cuniculus [38]): 23.4 mmHg | IOP (Oryctolagus cuniculus [39]): 25.8 mmHg | IOP (Oryctolagus cuniculus [40]): 23.6 mmHg | IOP (Oryctolagus cuniculus [41]): 27.9 mmHg | IOP (Oryctolagus cuniculus [42]): 25.8 mmHg | Change (Oryctolagus cuniculus [43]): -21.5% | Concentration (Oryctolagus cuniculus [44]): 1.8 µg/g

CC(C)(C)NC[C@H](O)COc1nsnc1N1CCOCC1 (stereo in doubt) [TIMOLOL]
Change (Oryctolagus cuniculus [8]): 1.2% | Change (Oryctolagus cuniculus [12]): -15.6% | Change (Oryctolagus cuniculus [14]): -2.43% | Change (Oryctolagus cuniculus [16]): -11.6% | Change (Oryctolagus cuniculus [18]): -5.31% | Change (Oryctolagus cuniculus [45]): -5.49% | Change (Oryctolagus cuniculus [19]): 0% | Change (Oryctolagus cuniculus [46]): -14.6% | IOP (Oryctolagus cuniculus [28]): 28.44 mmHg | IOP (Oryctolagus cuniculus [47]): 24.3 mmHg | IOP (Oryctolagus cuniculus [29]): 24 mmHg | IOP (Oryctolagus cuniculus [31]): 27.75 mmHg | IOP (Oryctolagus cuniculus [33]): 25.13 mmHg | IOP (Oryctolagus cuniculus [35]): 26.93 mmHg | IOP (Oryctolagus cuniculus [48]): 26.88 mmHg | IOP (Oryctolagus cuniculus [49]): 28.78 mmHg | IOP (Oryctolagus cuniculus [50]): 26.33 mmHg
